ALR H2O2 inh – blocks human ALR sulfhydryl oxidase activity. inhibition, % (test concentration not listed). AID 485317. P55789. purified ALR, DTT oxidation, H2O2 HRP-luminol luminescence. 290,000 compounds, 3.8% hits;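 active = mean replicate inhibition above about 79%, with every replicate also reaching it, limit read from the data; inconclusive = only one of the two criteria met; inactive = mean below limit and not every replicate reaching it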
Target sequence (P55789 whole entry, looked up): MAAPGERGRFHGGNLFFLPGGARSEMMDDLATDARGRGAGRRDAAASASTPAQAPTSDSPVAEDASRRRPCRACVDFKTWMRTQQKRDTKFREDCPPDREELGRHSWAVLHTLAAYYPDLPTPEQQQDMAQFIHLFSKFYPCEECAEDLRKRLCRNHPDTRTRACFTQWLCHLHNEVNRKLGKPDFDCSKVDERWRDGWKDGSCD
HSF-1 act – increases HSF-1 driven luciferase reporter signal. NIH3T3-HGL HSF-1 luciferase reporter, MG132, 8 h; 100% = twice DMSO control signal. activation, % at 9 µM. 300,000 compounds, 1.7% hits. AID 504408;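 active = mean replicate activation of at least 50% with a set share of replicates each reaching 50%; inconclusive = only one of those two conditions met; inactive = mean below 50% and too few replicates reaching it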
AI-2 QS modul – Vibrio harveyi AI-2 quorum sensing modulation; Vibrio harveyi JMH597 AI-2 luminescence/OD600 ratio, 9 h; stronger effect = lower value; strain lacks LuxN and CqsS sensors; 0 = neutral-control median; activity change, % at 7.5 µM; 300,000 compounds, 0.4% hits; AID 2094; in the data active = activity change below about -75%, passing the limit was not always enough; inconclusive = no clear call, values can overlap the other calls;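 note: luminescence divided by OD600 gain over 9 h not by final OD600 alone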
PHOSPHO1 inh – inhibitors of human PHOSPHO1 phosphatase; Q8TCT1; recombinant PHOSPHO1, absorbance phosphatase assay; inhibition, % at 13.3 µM; 290,000 compounds, 1.1% hits; in the data active = inhibition above about 60%
Target sequence (Q8TCT1 whole entry, looked up): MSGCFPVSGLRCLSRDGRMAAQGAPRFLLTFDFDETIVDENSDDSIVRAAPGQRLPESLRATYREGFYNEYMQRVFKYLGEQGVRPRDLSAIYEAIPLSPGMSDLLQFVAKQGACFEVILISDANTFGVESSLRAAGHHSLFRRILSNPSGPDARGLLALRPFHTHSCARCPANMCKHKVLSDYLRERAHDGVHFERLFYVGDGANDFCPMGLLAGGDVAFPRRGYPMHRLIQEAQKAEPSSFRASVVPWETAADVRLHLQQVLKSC
HSF1 inhib – HSF1 inhibition; 300,000 compounds, 0.77% hits; NIH3T3-HGL HSE-luciferase, MG132-induced, luminescence 8 h; stronger effect = lower value; activity change, negative = inhibition, % at 7.5 µM (by protocol);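 active = more than half of replicate wells show activity change below -50%, luminescence cut by over half; inconclusive = some wells, but at most half, below -50%; inactive = no replicate well below -50%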;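 note: luciferase reports HSF-1 transcriptional activity via heat shock element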
HCV core dimer – HCV core protein dimerization inhibition; AID 1899; 300,000 compounds, 0.33% hits; inhibition, % at 5 µM; TR-FRET GST/Flag-core106 dimerization, 1536-well;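 active = inhibition above the mean of all tested compounds plus 3 SD, set per screening campaign, cut at about 45% in these data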
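System: GST-tagged and Flag-tagged HCV core protein residues 1-106 / Input: core106 proteins, GST 13.5 nM and Flag 17 nM / Buffer or medium: KF-containing HEPES buffer, pH 7.45, DTT, CHAPS, BSA / Probe or stimulus: Eu-anti-GST and XL665-anti-Flag labelled anti-tag antibodies / Schedule: 4 h, 22.5 °C incubation / Technique: TR-FRET 671 and 617 nm emission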
A number is an active result; - = inactive; ? = inconclusive; . = no result given. An excerpt weighted towards active compounds, which were near 6.8% of everything screened.

SMILES	ALR H2O2 inh	HSF-1 act	AI-2 QS modul	PHOSPHO1 inh	HSF1 inhib	HCV core dimer
Cc1cc(C)c2c(c1)[C@@H]1C=CC[C@@H]1[C@H](c1ccc(S(=O)(=O)N3CCOCC3)cc1)N2	.	.	.	-	.	84
O=C(CN1C(=O)NC2(CCCC2)C1=O)Nc1ccc(F)c([N+](=O)[O-])c1	-	-	-	-	-	-
Cc1nn(Cc2nnc(SCC(=O)Nc3ccc(Cl)cc3)n2C)c(C)c1[N+](=O)[O-]	.	-	-	-	-	-
Cc1ccc(S(=O)(=O)N2CCCN(C(=O)CNC(=O)c3cccc(C)c3)CC2)cc1	-	.	.	.	.	.
COC(=O)c1[nH]c2ccc(Cl)cc2c1NC(=O)C1CC1	-	-	-	-	-	-
CCn1cnc2cc(NCc3ccccc3Cl)ccc21	-	-	-	-	-	-
CN(C)CCNC(=O)c1ccc(CS(=O)(=O)c2c(Cl)cccc2Cl)o1	-	-	-	-	-	-
CCOc1ccc(NC(=O)c2ccccc2CO)cc1	-	-	-	-	-	-
Cc1ccc(NC(=O)CN(C)C(=O)COC(=O)c2ccc(NC(=O)CC#N)cc2)cc1	90	.	.	.	.	.
Cc1ccc(C(=O)COC(=O)c2ccc(O)cc2)cc1	-	122.3	-	-	-	-
Cc1ccc(S(=O)(=O)N(C)C)cc1NC(=O)COC(=O)COc1ccc2c(c1)CCC2	-	-	-	.	-	-
Cc1nc(NCc2ccccc2)sc1C(=O)Nc1ccccc1	-	-	-	68.1	-	-
CC(=O)c1ccc(NC(=O)C2C3C=CC(C3=C(c3ccccc3)c3ccccc3)C2C(=O)O)cc1 (stereo not given)	-	-	-	-	-	-
S=c1[nH]nc(-c2cc(-c3ccccc3)n[nH]2)n1/N=C/c1ccc(Cl)cc1	.	-	-	-	-	-
CC(=O)Nc1ccc(SCC(=O)Nc2ccccc2-c2ccccc2)cc1	98	-	-	-	-	-
CCCCc1c(C)nc2ccc(C(=O)OCC)cc2c1Cl	97	-	-	-	-	-
Fc1ccc(NC(=S)N2CCc3ccccc3C2)c(F)c1	-	-	-	-	-	-
O=C(OCn1ncc(Br)c(Br)c1=O)c1c(F)cccc1F	-	-	-	-	-95	-
CCN(CC(=O)NC(=O)Nc1ccccc1F)Cc1ccccc1	-	-	-	.	-	-
CC(C)n1cnc2cc(NCc3ccco3)ccc21	84	-	-	-	?	-
O=C(Nc1ncc(Cc2ccccc2Cl)s1)C1CCCO1 (stereo not given)	-	75	-	-	-	-
CN1CCN(C(=S)SCC(=O)Nc2nc(-c3ccccc3)c(-c3ccccc3)o2)CC1	.	-	-	-	-	-
Cc1ccc(C2CC(=O)N3CN(c4ccc(Br)cc4)CSC3=C2C#N)o1 (stereo not given)	-	-	-	93	-	48
CN(C)CC(C)(C)CNS(=O)(=O)c1cccc(Cl)c1Cl	-	-	-	75	-	-
COc1cccc(OCCNC(=O)Nc2cc(F)c(F)cc2Cl)c1	-	-	-	-	-	-
SMILES	ALR H2O2 inh	HSF-1 act	AI-2 QS modul	PHOSPHO1 inh	HSF1 inhib	HCV core dimer
COc1ccc(-n2nnc3c(=O)n(CC(=O)Nc4ccc5c(c4)OCCO5)cnc32)cc1OC	-	-	-	-	-	-
CC(C)N1CCN(CCCc2ccccc2)CC1CCO (stereo not given)	.	-	-	-	-	-
Cc1cc(-c2csc(NC(=O)c3ccc(C#N)cc3)n2)c(C)n1Cc1ccccc1	.	-	-	-	-	52
Cc1cc(N/N=C/c2c[nH]c3ccccc23)c2ccccc2n1	-	-	-	-	-	-
CCC1CCCCN1C(=O)c1ccc(OC2CCN(C(=O)C3CC3)CC2)cc1 (stereo not given)	-	-	-	-	-	-
c1coc(Cn2c(SCc3nc4ccccc4[nH]3)nnc2-c2cccs2)c1	-	-	-	92	-	-
COc1ccc(CNC(=O)CSc2nc3cccnc3s2)cc1	-	-	-	-	-	-
O=C(/C=C/c1ccccc1)N/C(=C/c1ccccc1)C(=O)Nc1ccc(C(=O)O)cc1	87.4	-	-	-	-	-
COC(=O)C(=C/C(C)=C/c1cccnc1)C(=O)OC	92	-	-	-	-	-
Nc1nc(-c2ccc(-c3ccccc3)cc2)cs1	99.3	-	-	-	-	-

Screens (PubChem)
